Data set [1] concerns Rattus norvegicus. The experiment in a line: Antihypertensive activity as percentage fall in systolic blood pressure in spontaneously hypertensive rats after a period of 3 h for a dose of 50 mg/kg. In kind it is functional, organism-based. On the set-up: dose 50 mg/kg. The following applies: Artery. The method, boiled down:
(§1)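 Male Okamoto-Aoki SHR, trained, in groups of four matched for mean systolic pressure; one group per run received water vehicle. Oral dosing in water (0.1 mL per 10 g) on two consecutive mornings. After the day-2 dose, rats were restrained at 30.0 ± 1.0 °C. Systolic pressure was read by tail cuff (inflated to 300 mmHg, first pulse) at 1–4 h. % fall is versus the untreated control group, by 1-tail t test (p ≤ 0.05).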

Data set [2] relates to Rattus norvegicus. The experiment in a line: Antihypertensive activity as percentage fall in systolic blood pressure in spontaneously hypertensive rats after a period of 1 hr for a dose of 50 mg/kg. The format is functional, Artery. The method, boiled down: as §1
A short description of data set [3]: Distribution coefficient between 1-Octanol and phosphate buffer at pH7.4. The format is physicochemical. Conditions: 1-octanol/phosphate buffer, pH 7.4. The method, boiled down:
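Octanol/buffer distribution measured at pH 7.4 in phosphate with sodium chloride. Either HPLC (0.004 M) or shake flask.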

Data set [4] relates to Rattus norvegicus. Description: Antihypertensive activity as percentage fall in systolic blood pressure in spontaneously hypertensive rats after a period of 2 hr for a dose of 50 mg/kg. In kind it is functional, organism-based. More on the design: dose 50 mg/kg. The following applies: Artery. The method, boiled down:
as §1

Data set [5] deals with Rattus norvegicus. Description: Antihypertensive activity as percentage fall in systolic blood pressure in spontaneously hypertensive rats after a period of 4 hr for a dose of 50 mg/kg. The format is functional, organism-based. On the set-up: dose 50 mg/kg. The following applies: Artery. The method, boiled down:
as §1

For data set [6], the system named is Rattus norvegicus. Description: Percentage fall in systolic blood pressure in spontaneously hypertensive rats after 2 hr following 50 mg/kg p.o. In kind it is functional, Artery. Conditions: route oral. The method, boiled down:
as §1

Data set [7] relates to Rattus norvegicus. Description: Percentage fall in systolic blood pressure in spontaneously hypertensive rats after 3 h following 50 mg/kg p.o. In kind it is functional, Artery. Conditions: route oral. Put shortly: as §1
For data set [8], the system named is Rattus norvegicus. The experiment in a line: Antihypertensive activity as percentage fall in systolic blood pressure in spontaneously hypertensive rats after a period of 1 hr for a dose of 50 mg/kg po. Conditions: Artery. In kind it is functional, organism-based. On the set-up: dose 50 mg/kg. The method, boiled down:
as §1

The values that follow come from ChEMBL document CHEMBL1121744, “Synthesis and antihypertensive activity of a series of 8-substituted 1-oxa-3,8-diazaspiro[4.5]decan-2-ones” (J Med Chem, 1981).

Usually logD stands for the decadic logarithm of the distribution of all forms, ionised or not, between an organic phase and buffer at a given pH. Read a low logD as a more hydrophilic compound.

Several values for one entry are separate records, joined by “and”; a condition that tells them apart may be missing. Equal entries are not always repeated.

Regarding `O=C1OC2(CCN(CC(O)C3COc4ccccc4O3)CC2)CN1CCc1ccccc1` (stereo unspecified), the “Decrease in blood pressure” value is “Not significant” in the data set on Rattus norvegicus [1], 14% in the data set with Rattus norvegicus [2], “Not significant” in the data set with Rattus norvegicus [4] and “Not significant” with Rattus norvegicus [5]. The logD in data set [3] was 2.79.
For `COc1ccccc1OC[C@@H](O)CN1CCC2(CC1)CN(C)C(=O)O2`, the “Decrease in blood pressure” value in the data set with Rattus norvegicus [6] (50 mg/kg) is 16% and 13%; in the data set with Rattus norvegicus [2], 25%; with Rattus norvegicus [7] it was 10%.
For `COCCN1CC2(CCN(CCc3c[nH]c4ccccc34)CC2)OC1=O`, the “Decrease in blood pressure” value in the data set with Rattus norvegicus [1] is “Not significant”; in the data set on Rattus norvegicus [2], 21%; in the data set on Rattus norvegicus [4], “Not significant”; with Rattus norvegicus [5] it was “Not significant”.
With `O=C1OC2(CCN(CC(O)C3COc4ccccc4O3)CC2)CN1Cc1ccccc1` (stereo unspecified), the “Decrease in blood pressure” value in the data set with Rattus norvegicus [1], in the data set on Rattus norvegicus [8], with Rattus norvegicus [4] and in the data set on Rattus norvegicus [5] was “Not significant” in each case.
Regarding `O=C1NC(c2ccccc2)C2(CCN(CCc3c[nH]c4ccccc34)CC2)O1` (stereo unspecified), the “Decrease in blood pressure” value in the data set on Rattus norvegicus [1], in the data set on Rattus norvegicus [8], in the data set on Rattus norvegicus [4] and in the data set with Rattus norvegicus [5] was “Not significant” each time. In data set [3], this compound had a logD of 2.61.
As to `CCCCN1CC2(CCN(CC(O)COc3ccccc3OC)CC2)OC1=O` (stereo unspecified), the “Decrease in blood pressure” value in the data set on Rattus norvegicus [1], in the data set on Rattus norvegicus [8], in the data set with Rattus norvegicus [4] and with Rattus norvegicus [5] was “Not significant” each time.
Take `CCCN1CC2(CCN(CCc3c[nH]c4ccccc34)CC2)OC1=O`: the “Decrease in blood pressure” value is “Not significant” in the data set with Rattus norvegicus [1], 14% in the data set on Rattus norvegicus [2], “Not significant” in the data set on Rattus norvegicus [4] and “Not significant” with Rattus norvegicus [5]. The same compound returned a logD in data set [3] of 2.36.
For `CCCN1CC2(CCN(CC(O)C3COc4ccccc4O3)CC2)OC1=O` (stereo unspecified), the “Decrease in blood pressure” value with Rattus norvegicus [1], in the data set with Rattus norvegicus [8], in the data set on Rattus norvegicus [4] and in the data set with Rattus norvegicus [5] was “Not significant” throughout.
As for `CCC1CN(CCc2c[nH]c3ccccc23)CCC12CNC(=O)O2` (stereo unspecified), the “Decrease in blood pressure” value with Rattus norvegicus [6] was 19%; in the data set on Rattus norvegicus [1] it was “Not significant”; in the data set with Rattus norvegicus [2] it was 16%; in the data set on Rattus norvegicus [5], “Not significant”. In data set [3], this compound yielded a logD of 2.01.
With `CC(C)CC1NC(=O)OC12CCN(CCc1c[nH]c3ccccc13)CC2` (stereo unspecified), the results for the “Decrease in blood pressure” value in the data set on Rattus norvegicus [2], with Rattus norvegicus [7] and in the data set on Rattus norvegicus [5] were 27%, 22% and “Not significant”, respectively.
In the case of `CCN1CC2(CCN(CC(O)COc3ccccc3OC)CC2)OC1=O` (stereo unspecified), the “Decrease in blood pressure” value in the data set on Rattus norvegicus [1] is “Not significant”; in the data set with Rattus norvegicus [2], 11%; in the data set with Rattus norvegicus [4] it was “Not significant”; in the data set on Rattus norvegicus [5], “Not significant”.
With `CCC1NC(=O)OC12CC[N+](C)(CCc1c[nH]c3ccccc13)CC2.[I-]` (stereo unspecified), the “Decrease in blood pressure” value with Rattus norvegicus [1] is “Not significant”; with Rattus norvegicus [2], 20%; with Rattus norvegicus [4], “Not significant”; in the data set on Rattus norvegicus [5] it was “Not significant”.
As to `CCCC1NC(=O)OC12CCN(CCc1c[nH]c3ccccc13)CC2` (stereo unspecified), the “Decrease in blood pressure” value in the data set on Rattus norvegicus [6] is 12%; in the data set with Rattus norvegicus [2], 36%; with Rattus norvegicus [7], 16%; with Rattus norvegicus [5] it was “Not significant”. In addition, the logD in data set [3] was 2.31.
Consider `O=C1OC2(CCN(CC(O)C3COc4ccccc4O3)CC2)CN1c1ccccc1` (stereo unspecified), for which the “Decrease in blood pressure” value with Rattus norvegicus [1] was “Not significant”; in the data set with Rattus norvegicus [2] it was 16%; in the data set on Rattus norvegicus [4], “Not significant”; with Rattus norvegicus [5], “Not significant”.
Take `COc1ccccc1OC[C@H](O)CN1CCC2(CC1)CN(C)C(=O)O2`: the “Decrease in blood pressure” value in the data set with Rattus norvegicus [6] was 5%; in the data set on Rattus norvegicus [1], “Not significant”; in the data set with Rattus norvegicus [2] it was 10%; with Rattus norvegicus [5], “Not significant”.
On to `O=C1OC2(CCN(CCc3c[nH]c4ccccc34)CC2)CN1Cc1ccccc1`, for which the “Decrease in blood pressure” value in the data set on Rattus norvegicus [1], in the data set on Rattus norvegicus [8], in the data set with Rattus norvegicus [4] and in the data set with Rattus norvegicus [5] was “Not significant” in each case. Also, the logD in data set [3] worked out at 2.91.
On to `CC1NC(=O)OC12CCN(CCc1c[nH]c3ccccc13)CC2` (stereo unspecified), for which the “Decrease in blood pressure” value with Rattus norvegicus [1] is “Not significant”; with Rattus norvegicus [2], 18%; in the data set with Rattus norvegicus [4], “Not significant”; with Rattus norvegicus [5], “Not significant”. Also, the logD in data set [3] stood at 1.43.
`CCCC1CN(CCc2c[nH]c3ccccc23)CCC12CNC(=O)O2` (stereo unspecified): the “Decrease in blood pressure” value with Rattus norvegicus [1] was “Not significant”; in the data set on Rattus norvegicus [2] it was 21%; with Rattus norvegicus [4] it was “Not significant”; in the data set on Rattus norvegicus [5] it was “Not significant”. Further, in data set [3], the logD came out at 2.42.
In the case of `CCCCN1CC2(CCN(CCc3c[nH]c4ccccc34)CC2)OC1=O`, the “Decrease in blood pressure” value in the data set with Rattus norvegicus [1], with Rattus norvegicus [8], in the data set on Rattus norvegicus [4] and in the data set with Rattus norvegicus [5] was “Not significant” throughout.
On to `CC(C)C1NC(=O)OC12CCN(CCc1c[nH]c3ccccc13)CC2` (stereo unspecified), for which the “Decrease in blood pressure” value was 17% in the data set on Rattus norvegicus [6], “Not significant” with Rattus norvegicus [1], 26% with Rattus norvegicus [2] and “Not significant” in the data set on Rattus norvegicus [5].
Take `CCC1N(C)C(=O)OC12CCN(CCc1c[nH]c3ccccc13)CC2` (stereo unspecified): the “Decrease in blood pressure” value in the data set on Rattus norvegicus [1], in the data set with Rattus norvegicus [8], with Rattus norvegicus [4] and in the data set on Rattus norvegicus [5] was “Not significant” in each case. The pH-dependent lipophilicity (logD) in data set [3] amounted to 2.14.
Consider `COc1ccccc1OCC(O)CN1CCC2(CC1)CNC(=O)O2` (stereo unspecified), for which the “Decrease in blood pressure” value in the data set on Rattus norvegicus [1], in the data set with Rattus norvegicus [8], in the data set with Rattus norvegicus [4] and with Rattus norvegicus [5] was “Not significant” in each case. The same compound returned a logD in data set [3] of 0.69.
In the case of `COc1ccccc1OCC(O)CN1CCC2(CC1)CN(CCc1ccccc1)C(=O)O2` (stereo unspecified), the “Decrease in blood pressure” value in the data set with Rattus norvegicus [1], in the data set with Rattus norvegicus [8], in the data set on Rattus norvegicus [4] and in the data set with Rattus norvegicus [5] was “Not significant” each time.
Take `CCCN1CC2(CCN(CC(O)COc3ccccc3OC)CC2)OC1=O` (stereo unspecified): the “Decrease in blood pressure” value with Rattus norvegicus [1], in the data set with Rattus norvegicus [8], in the data set on Rattus norvegicus [4] and with Rattus norvegicus [5] was “Not significant” in each case.
As for `O=C1OC2(CCN(CCc3c[nH]c4ccccc34)CC2)CN1CCc1ccccc1`, the “Decrease in blood pressure” value in the data set with Rattus norvegicus [1], in the data set on Rattus norvegicus [8], in the data set on Rattus norvegicus [4] and in the data set on Rattus norvegicus [5] was “Not significant” in each case. Further, the pH-dependent lipophilicity (logD) in data set [3] worked out at 2.95.
For `CCCCC1NC(=O)OC12CCN(CCc1c[nH]c3ccccc13)CC2` (stereo unspecified), the “Decrease in blood pressure” value was 14% with Rattus norvegicus [6], 24% in the data set with Rattus norvegicus [2], 15% with Rattus norvegicus [7] and “Not significant” with Rattus norvegicus [5].
Take `CCCCN1CC2(CCN(CC(O)C3COc4ccccc4O3)CC2)OC1=O` (stereo unspecified): the “Decrease in blood pressure” value in the data set on Rattus norvegicus [1], in the data set on Rattus norvegicus [8], in the data set with Rattus norvegicus [4] and with Rattus norvegicus [5] was “Not significant” each time.
In the case of `COc1ccccc1OCC(O)CN1CCC2(CC1)CN(C(C)C)C(=O)O2` (stereo unspecified), the “Decrease in blood pressure” value in the data set on Rattus norvegicus [1], with Rattus norvegicus [8], in the data set on Rattus norvegicus [4] and in the data set on Rattus norvegicus [5] was “Not significant” in each case.
With `O=C1NC(Cc2ccccc2)C2(CCN(CC(O)C3COc4ccccc4O3)CC2)O1` (stereo unspecified), the “Decrease in blood pressure” value in the data set with Rattus norvegicus [1], with Rattus norvegicus [8], with Rattus norvegicus [4] and with Rattus norvegicus [5] was “Not significant” each time. Besides, the logD in data set [3] is 2.41.
For `O=C1NC(c2ccccc2)C2(CCN(CC(O)C3COc4ccccc4O3)CC2)O1` (stereo unspecified), the “Decrease in blood pressure” value with Rattus norvegicus [1], in the data set on Rattus norvegicus [8], in the data set on Rattus norvegicus [4] and in the data set with Rattus norvegicus [5] was “Not significant” each time. Moreover, in data set [3], the logD is 2.41.
